According to ChEMBL document CHEMBL4330151, “Antiviral Compounds from Codiaeum peltatum Targeted by a Multi-informative Molecular Networks Approach” (J Nat Prod, 2019):

Columns and labels:
[1] = Cytotoxicity against African green monkey Vero cells by MTS assay; type: cell-based; conditions: chlorocebus sabaeus
How it was run: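 Uninfected Vero A cells were exposed to the same compound concentrations as the CHIKV antiviral plates and incubated 5 days at 37 °C, 5% CO2. MTS/PMS was added for 1.5 h and absorbance read at 498 nm. OD values were converted to control percentages, and CC50 was obtained by logarithmic interpolation. Values are medians ± absolute deviation of at least three independent assays.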

Chikungunya virus = test: Antiviral activity against Chikungunya virus Indian Ocean strain 899 infected in African green monkey Vero cells assessed as protection against virus-induced cytopathic effect after 5 days by MTS assay; type: functional, organism-based; conditions: Indian Ocean strain 899, Vero, 120 h
[2] = Inhibition of GTP-bodipy binding to DENV2 N-terminal His6-tagged NS5 protein expressed in Escherichia coli after 15 mins by fluorescence polarization assay; parameters: species or system dengue virus type 2; conditions: read-out: Kd(app)
How it was run: (§1)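 Buffer was 50 mM Tris pH 7.5, 50 mM NaCl, 0.01% NP40 and 1 mM DTT, with 50 nM GTP-bodipy. NS5 was 300 nM for DENV-2 and 150 nM for ZIKV, with seven compound concentrations in 5% DMSO. Plates were incubated 15 min at room temperature, and fluorescence polarization was read at 485/520 nm after background subtraction. Kdapp was curve-fitted from triplicates in a single experiment.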

[3] = Inhibition of GTP-bodipy binding to ZIKV N-terminal His6-tagged NS5 protein expressed in Escherichia coli after 15 mins by fluorescence polarization assay; parameters: species or system Zika virus; conditions: read-out: Kd(app); how it was run: as §1
[4] = Inhibition of ZIKV N-terminal His6-tagged NS5 protein expressed in Escherichia coli using (Poly U) RNA template […] in presence of ATP/Triton-X-100 by picogreen dye based assay; parameters: species or system Zika virus
[5] = Inhibition of DENV2 N-terminal His6-tagged NS5 protein expressed in Escherichia coli using (Poly U) RNA template […] in presence of ATP by picogreen dye based assay; parameters: species or system dengue virus type 2
[6] = Inhibition of ZIKV N-terminal His6-tagged NS5 protein expressed in Escherichia coli using (Poly U) RNA template […] in presence of ATP by picogreen dye based assay; parameters: species or system Zika virus
[7] = Inhibition of DENV2 N-terminal His6-tagged NS5 protein expressed in Escherichia coli using (Poly U) RNA template […] in presence of ATP/Triton-X-100 by picogreen dye based assay; parameters: species or system dengue virus type 2
[8] = Selectivity index, ratio of CC50 for African green monkey Vero cells to EC50 for Chikungunya virus Indian Ocean strain 899 infected in African green monkey Vero cells; type: toxicity; conditions: read-out: Ratio CC50/EC50
How it was run: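 SI is CC50 (Vero) divided by EC50 (CHIKV) from the same 5-day MTS assay. For CC50, uninfected Vero A cells were exposed to the same compound concentrations. CC50 is the concentration reducing viable cells by 50%, by logarithmic interpolation of OD 498 nm control percentages. Median of ≥3 independent assays.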

SMILES	CC50 [1] [µM]	EC50 (Chikungunya virus) [µM]	Kd [2] [µM]	Kd [3] [µM]	IC50 [4] [µM]	IC50 [5] [µM]	IC50 [6] [µM]	IC50 [7] [µM]	selectivity ratio [8]
CC1(C)Oc2c(c(=O)[nH]c3ccccc23)[C@H]2[C@@H](Cl)[C@](C)(O)CC[C@@H]21	> 288	> 288							
COc1cc2c(C)c3c(cc2c2cc(O)c(C)cc12)O[C@H]1c2c(cc(O)c4cc(C)c(O)cc24)C(C)(C)C(=O)[C@@]1(OC)O3	> 172	> 86	> 100	> 100	> 100	4.5	4.8	> 100	
Cn1c(=O)c2c(c3ccccc31)OC(C)(C)[C@H]1CC[C@@](C)(O)[C@H](Cl)[C@H]21	> 208	> 277				> 119	> 138		
CO[C@]12Oc3c(cc4c(c3C)C(=O)C(=O)c3cc(C)c(O)cc3-4)O[C@H]1c1c(cc(O)c3cc(C)c(O)cc13)C(C)(C)C2=O	> 172	> 172	9.3	32.1	36	12.1	8.1	67.2	
CC(=O)OCn1c(=O)c2c(c3ccccc31)OC(C)(C)[C@H]1CC[C@@](C)(O)[C@H](Cl)[C@H]21	> 239	> 239				> 119	> 138		
C=C(C)[C@@]12OC3(c4ccccc4)O[C@@H]1[C@@H]1[C@@H]4O[C@]4(CO)[C@@H](O)[C@@]4(O)[C@@H](C[C@H](C)[C@@H]4OC(=O)c4ccccc4)[C@@]1(O3)[C@](C)(O)[C@@H]2OC(=O)c1ccccc1	52	10				> 69	> 69		5
COc1cc2c3c(cc(O)c2cc1C)C(C)(C)C(=O)[C@@]1(OC)Oc2c(cc4c(cc(OC)c5cc(C)c(O)cc54)c2C)O[C@@H]31			> 100	> 100	> 100	14.5	10.9	> 100	
COc1cc2c3c(cc(O)c2cc1C)C(C)(C)C(=O)[C@@]1(OC)Oc2c(cc4c(cc(OC)c5cc(C)c(OC)cc54)c2C)O[C@@H]31			> 100	> 100	> 100	21.7	13.6	> 100	
Cn1c2c(c(=O)c3ccccc31)[C@H]1[C@@H](Cl)[C@](C)(O)CC[C@@H]1C(C)(C)O2	> 277	> 277							
COc1cc2c3c(cc(O)c2cc1C)C(C)(C)C(=O)[C@]1(OC)Oc2c(cc4c(cc(OC)c5cc(C)c(OC)cc54)c2C)O[C@@H]31			> 100	> 100	> 100	17.8	12.7	> 100	
C=C(C)[C@@]12OC3(c4ccccc4)O[C@@]4([C@H]([C@H]1O)[C@@H]1O[C@]1(CO)[C@@H](O)[C@@]1(O)[C@H]4C[C@H](C)[C@@H]1OC(=O)c1ccccc1)[C@](C)(O3)[C@@H]2OC(=O)c1ccccc1	49	4.4				> 69	> 69		11
COc1cc2c(C)c3c(cc2c2cc(O)c(C)cc12)O[C@H]1c2c(cc(O)c4cc(C)c(O)cc24)C(C)(C)C(=O)[C@]1(OC)O3	> 129	> 172	> 100	> 100	> 100	9.1	8.1	> 100	
Nc1ncnc2c1ncn2[C@@H]1O[C@H](COP(=O)(O)OP(=O)(O)OP(=O)(O)O)C[C@H]1O						0.07	0.14		
